The text below walks through data of article PMC3424550 (Nucleic Acids Research, 2012).

Some results are limits rather than exact numbers.

Data set [1] addresses T1, E. coli RNAP TEC (Escherichia coli, UniProt P0A8T7+P0A8V2). In words: Time-resolved nucleotide addition. Format: biochemical. The settings on record: i − 7 6-MI TECs; 200 µM NTP, 25°C.
The target in data set [2] is GMP-extended TEC (TEC17), E. coli RNAP (Escherichia coli, UniProt P0A8T7+P0A8V2). Format: binding.
The next data set relates to TEC. To be noted: absence of the next incoming substrate NTP; cited from earlier work.
In data set [3] the target is T1, E. coli RNAP TEC. In words: PPi release, coupled PPase / MDCC-PBP stopped-flow assay. Format: biochemical.
The target of data set [4] is TEC assembled using β′H936A RNAP (Escherichia coli, UniProt P0A8T7+P0A8V2, H936A). The data set can be described thus: Equilibrium TGT titration of extended TECs, β′H936A RNAP. Format: binding. To be noted: β′His936 substituted with alanine. Put shortly: (§1)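 E. coli RNAP TECs (template strand limiting at 1 µM) on a synthetic scaffold, with 6-MI or 2-AP in the template or 2-AP added at the RNA 3′ end. Extended 10 min at 25°C in TB10 (pH 7.5) with 5 µM substrate and 0.2 nM yeast PPase. TGT added afterwards, 5 min more. Emission peaks: 6-MI 420 nm (ex 340), 2-AP 375 nm (ex 330). KTGT from a dissociation-equilibrium fit; errors are SD of best-fit estimates.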

The target of data set [5] is T1, E. coli RNAP TEC. Format: biochemical. The settings on record: time-resolved, saturating TGT (5 µM).
Data set [6] has as its target TEC assembled using β′M932A RNAP (Escherichia coli, UniProt P0A8T7+P0A8V2, M932A). In words: Equilibrium TGT titration of extended TECs, β′M932A RNAP. Format: binding. The essentials:
as §1

Data set [7] addresses TEC assembled with wild-type E. coli RNAP (Escherichia coli, UniProt P0A8T7+P0A8V2). In words: Equilibrium TGT titration of extended TECs, fluorescence of base analogs. Format: binding. The essentials: as §1
The target in the next data set is β′N458D TEC (Escherichia coli, UniProt P0A8T7+P0A8V2, N458D). In words: Equilibrium TGT titration of extended TECs, β′N458D RNAP. Format: binding. To be noted: AMP-extended β′N458D TEC. The essentials:
as §1

The next data set has as its system ΔTL RNAP TEC. The data set can be described thus: Equilibrium TGT titration of extended TECs, ΔTL RNAP. Format: binding, Escherichia coli. The settings on record: AMP-extended TEC, TL domain replaced by a two-alanine linker. Put shortly: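 Two-alanine-linker ΔTL RNAP TECs (template strand limiting at 1 µM) with a base-analog fluorophore in the template. Extended 1.5 h at 25°C in TB10 (pH 7.5) with 5 µM substrate and 0.2 nM yeast PPase. TGT added post-catalytically for 5 min more. Fluorescence taken at the emission peak: 6-MI 420 nm (ex 340) or 2-AP 375 nm (ex 330). Titration fitted to dissociation-equilibrium equations.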

The next data set has as its system RNAP. To be noted: cited from earlier work.
Data set [8] addresses TEC assembled using β′R933A RNAP (Escherichia coli, UniProt P0A8T7+P0A8V2, R933A). In words: Equilibrium TGT titration of extended TECs, β′R933A RNAP. Format: binding. The settings on record: β′Arg933 substituted with alanine. Put shortly: as §1

As for `Nc1ncnc2c1ncn2[C@@H]1O[C@H](COP(=O)(O)O)[C@@H](O)[C@H]1O` [AMP], the “nucleotide addition, half-life” value at E. coli RNAP TEC [1] was roughly 0.02 s.

Turning to `Nc1ccn([C@@H]2O[C@H](COP(=O)(O)O)[C@@H](O)[C@H]2O)c(=O)n1` [CMP], the “nucleotide addition, half-life” value on E. coli RNAP TEC [1] is roughly 0.008 s.

In the case of `Nc1ccn([C@@H]2O[C@H](COP(=O)(O)CP(=O)(O)OP(=O)(O)O)[C@@H](O)[C@H]2O)c(=O)n1` [CMPcPP, cytidine-5′-[(α,β)-methyleno]triphosphate], in data set [2], the “decrease in fluorescence upon CMPcPP binding to the TEC” value was roughly 15% and the “effect on fluorescence in the absence of TGT” value is reported as “failed to increase fluorescence”. The “effect on TGT action” value in [2] (templated CMPcPP) was “able to counter the effect of TGT”.

In the case of `Nc1nc2c(ncn2[C@@H]2O[C@H](COP(=O)(O)O)[C@@H](O)[C@H]2O)c(=O)[nH]1` [GMP], the “nucleotide addition, half-life” value at E. coli RNAP TEC [1] is roughly 0.02 s.

With `O=P(O)(O)OP(=O)(O)O` [PPi, pyrophosphate], the “rate of PPi release from the TEC” value with TEC is 2.9 s⁻¹; at E. coli RNAP TEC [3] (same TEC as Johnson et al., PPase-MDCC-PBP method), 120 s⁻¹. The “PPi to MDCC-PBP·Pi conversion rate” value at E. coli RNAP TEC [3] (10 µM PPase) was found to be 120 s⁻¹.

On to `CC(=O)O[C@@H]1[C@H](N)[C@@H](OP(=O)(O)O)[C@@]2(C(=O)O)CS[C@@](O)(C(N)=O)[C@@H]1O2` [TGT, tagetitoxin], for which the “increase in KTGT relative to wild-type” value in data set [4] and in data set [8] was greater than 7 fold in each case. The “effect on forward translocation” value on E. coli RNAP TEC [5] is given as “does not affect the rate of forward translocation”. In addition, the “quenching of the fluorescence of 3′ RNA 2-AP by TGT” value in data set [6] (2-AP ribonucleoside monophosphate-extended β′M932A TEC) is recorded as “did not quench”; in [7] (2-AP ribonucleoside monophosphate-extended TEC, wild-type), 2 fold. For the same compound, the “apparent KTGT relative to wild-type TEC” value in data set [6] (β′M932A TEC, higher) was found to be 5 fold. Moreover, in data set [7] (TECs lacking a 2′-OH group at the RNA 3′ end), the “increase of apparent TGT binding constant relative to rNMP-extended TECs” value is reported as roughly 10 fold. Also, the “increase in KTGT relative to rNMP-extended TECs” value in data set [7] (TECs lacking a 3′ OH group at the RNA 3′ end) is “approximately 5 fold”. The “effect on translocation state of extended TECs” value in data set [7] (TGT added post-catalytically) is “quantitatively moves extended TECs into the pre-translocated state”. The “move into the pre-translocated state at saturating TGT concentrations” value at β′N458D TEC is reported as no more than 20%. Besides, in the data set on ΔTL RNAP TEC, the “response of TEC to TGT action” value is given as “completely resistant”. Besides, in the data set on RNAP, the effect on pyrophosphorolysis result is on record as “strongly inhibit”.

Take `O=c1ccn([C@@H]2O[C@H](COP(=O)(O)O)[C@@H](O)[C@H]2O)c(=O)[nH]1` [UMP]: on E. coli RNAP TEC [1], the “nucleotide addition, half-life” value is roughly 0.02 s.
